From ChEMBL document CHEMBL3124843, “Synthesis, cytostatic, antimicrobial, and anti-HCV activity of 6-substituted 7-(het)aryl-7-deazapurine ribonucleosides” (J Med Chem, 2014)
Calls of active or inactive are those of the source. How the calls were made is not given here.

Legend:
A549 = experiment: Cytostatic activity against human A549 cells after 72 hrs by MTT assay; type: functional, cell-based; settings: A549, 72 h
Procedure, shortened: (§1)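 IC50 is the concentration that cuts cell growth by 50%, read by quantitative metabolic MTT staining after a 3-day treatment. The resistant sublines were made by raising the concentration of the cytotoxic drug step by step. CEM-DNR-bulk (daunorubicin-selected) stably overexpresses mrp-1. K562-TAX (paclitaxel-selected) expresses only mdr-1. HCT116p53−/− carries null p53 alleles. BJ and MRC-5 are nonmalignant fibroblasts.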

[1] = Antiproliferative activity against human HeLaS3 cells after 72 hrs by XTT assay; type: functional, cell-based; settings: HeLa S3, 72 h
Procedure, shortened: (§2)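 Antiproliferative test on HL-60 promyelocytic leukemia and HeLa S3 cervical carcinoma cells growing in liquid suspension.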

Staphylococcus aureus [2] = experiment: Antibacterial activity against Staphylococcus aureus CCM 3953 after 24 hrs; type: functional, organism-based
[3] = Cytotoxicity against human HuH7 cells infected with Hepatitis C virus subtype 1b; type: cell-based, Huh-7
Candida tropicalis = experiment: Antifungal activity against Candida tropicalis after 48 hrs; type: functional, organism-based
Pseudomonas aeruginosa [4] = experiment: Antibacterial activity against Pseudomonas aeruginosa CCM 3955 after 24 hrs; type: functional, organism-based
Candida parapsilosis = experiment: Antifungal activity against Candida parapsilosis after 48 hrs; type: functional, organism-based
HL-60 = experiment: Antiproliferative activity against human HL60 cells after 72 hrs by XTT assay; type: functional, cell-based; settings: HL-60, 72 h; procedure, shortened: as §2
Pseudomonas aeruginosa [5] = experiment: Antibacterial activity against multi-resistant Pseudomonas aeruginosa A/16575 after 24 hrs; type: functional, organism-based
Escherichia coli [6] = experiment: Antibacterial activity against Escherichia coli CCM 3954 after 24 hrs; type: functional, organism-based
K562 [7] = experiment: Cytostatic activity against paclitaxel-resistant human K562 cells after 72 hrs by MTT assay; type: functional, cell-based; settings: K562, 72 h; procedure, shortened: as §1
MRC5 = experiment: Cytostatic activity against human MRC5 cells after 72 hrs by MTT assay; type: ADME, cell-based; settings: MRC5, 72 h; procedure, shortened: as §1
BJ = experiment: Cytostatic activity against human BJ cells after 72 hrs by MTT assay; type: ADME, cell-based; procedure, shortened: as §1
Staphylococcus aureus [8] = experiment: Antibacterial activity against methicillin-resistant Staphylococcus aureus MRSA 4591 after 24 hrs; type: functional, organism-based
HCT-116 [9] = experiment: Cytostatic activity against human HCT116 cells after 72 hrs by MTT assay; type: functional, cell-based; settings: HCT-116, 72 h; procedure, shortened: as §1
Pichia kudriavzevii = experiment: Antifungal activity against Candida crusei after 48 hrs; type: functional, organism-based
Enterococcus faecalis = experiment: Antibacterial activity against Enterococcus faecalis CCM 4224 after 24 hrs; type: functional, organism-based
[10] = test system: Staphylococcus haemolyticus; experiment: Antibacterial activity against methicillin-resistant Staphylococcus haemolyticus A/16568 after 24 hrs; type: functional, organism-based
[11] = Cytotoxicity against human HuH7 cells infected with Hepatitis C virus subtype 2a; type: cell-based, Huh-7
Hepatitis C virus [12] = experiment: Antiviral activity against Hepatitis C virus subtype 2a infected in human HuH7 cells; type: functional, organism-based, Hepacivirus hominis; settings: genotype 2a, Huh-7
[13] = Cytostatic activity against human CEM-DNR-bulk cells after 72 hrs by MTT assay; type: functional, cell-based; procedure, shortened: as §1
HCT-116 [14] = experiment: Cytostatic activity against p53-deficient human HCT116 cells after 72 hrs by MTT assay; type: functional, cell-based; settings: HCT-116, 72 h; procedure, shortened: as §1
Candida albicans = experiment: Antifungal activity against Candida albicans after 48 hrs; type: functional, organism-based
Escherichia coli [15] = experiment: Antibacterial activity against multi-resistant Escherichia coli C/16702 after 24 hrs; type: functional, organism-based
K562 [16] = experiment: Cytostatic activity against human K562 cells after 72 hrs by MTT assay; type: functional, cell-based; settings: K562, 72 h; procedure, shortened: as §1
Hepatitis C virus [17] = experiment: Antiviral activity against Hepatitis C virus subtype 1b infected in human HuH7 cells; type: functional, organism-based, Hepacivirus hominis; settings: genotype 1b, Huh-7
HepG2 = experiment: Antiproliferative activity against human HepG2 cells after 72 hrs by XTT assay; type: functional, cell-based; settings: HepG2, 72 h
CCRF-CEM = experiment: Cytostatic activity against human CCRF-CEM cells after 72 hrs by MTT assay; type: functional, cell-based; procedure, shortened: as §1

Row | SMILES | IC50 (A549) | IC50 [1] | Activity (Staphylococcus aureus [2]) | CC50 [3] | Activity (Candida tropicalis) | Activity (Pseudomonas aeruginosa [4]) | Activity (Candida parapsilosis) | IC50 (HL-60) | Activity (Pseudomonas aeruginosa [5]) | Activity (Escherichia coli [6]) | IC50 (K562 [7]) | IC50 (MRC5) | IC50 (BJ) | Activity (Staphylococcus aureus [8]) | IC50 (HCT-116 [9]) | Activity (Pichia kudriavzevii) | Activity (Enterococcus faecalis) | Activity [10] | CC50 [11] | EC50 (Hepatitis C virus [12]) | further results
1 | Cc1ncnc2c1c(-c1ccco1)cn2[C@@H]1O[C@H](CO)[C@@H](O)[C@H]1O | 0.11 µM | 1.33 µM | inactive | 6.62 µM | inactive | inactive | inactive | 0.21 µM | inactive | inactive | 0.11 µM | 0.61 µM | 0.07 µM | inactive | 0.04 µM | inactive | inactive | inactive | 43.6 µM | 0.15 µM | IC50 [13]: 0.07 µM; IC50 (HCT-116 [14]): 0.04 µM; Activity (Candida albicans): inactive; Activity (Escherichia coli [15]): inactive; IC50 (K562 [16]): 0.04 µM; EC50 (Hepatitis C virus [17]): 0.07 µM; IC50 (HepG2): 0.3 µM; IC50 (CCRF-CEM): 0.04 µM
2 | Nc1nc(N)c2c(-c3ccccc3)cn([C@@H]3O[C@H](CO)[C@@H](O)[C@H]3O)c2n1 | > 20 µM | > 20 µM | inactive | > 44 µM | inactive | inactive | inactive | > 15 µM | inactive | inactive | > 20 µM | > 100 µM | > 100 µM | inactive | > 20 µM | inactive | inactive | inactive | > 44 µM | > 44 µM | IC50 [13]: > 20 µM; IC50 (HCT-116 [14]): > 20 µM; Activity (Candida albicans): inactive; Activity (Escherichia coli [15]): inactive; IC50 (K562 [16]): > 20 µM; EC50 (Hepatitis C virus [17]): > 44 µM; IC50 (HepG2): > 20 µM; IC50 (CCRF-CEM): > 20 µM
3 | CNc1ncnc2c1c(-c1cc3ccccc3o1)cn2[C@@H]1O[C@H](CO)[C@@H](O)[C@H]1O | > 20 µM | > 20 µM | inactive | > 44 µM | inactive | inactive | inactive | 8.95 µM | inactive | inactive | > 20 µM | 75.3 µM | 75.6 µM | inactive | > 20 µM | inactive | inactive | inactive | > 44 µM | 13.6 µM | IC50 [13]: > 20 µM; IC50 (HCT-116 [14]): > 20 µM; Activity (Candida albicans): inactive; Activity (Escherichia coli [15]): inactive; IC50 (K562 [16]): > 20 µM; EC50 (Hepatitis C virus [17]): 2.05 µM; IC50 (HepG2): > 20 µM; IC50 (CCRF-CEM): > 20 µM
4 | Nc1nc(N)c2c(-c3cc4ccccc4o3)cn([C@@H]3O[C@H](CO)[C@@H](O)[C@H]3O)c2n1 | > 20 µM | > 20 µM | inactive | > 44 µM | inactive | inactive | inactive | > 15 µM | inactive | inactive | > 20 µM | 78.5 µM | > 100 µM | inactive | > 20 µM | inactive | inactive | inactive | > 44 µM | 11.5 µM | IC50 [13]: > 20 µM; IC50 (HCT-116 [14]): 14 µM; Activity (Candida albicans): inactive; Activity (Escherichia coli [15]): inactive; IC50 (K562 [16]): 18.6 µM; EC50 (Hepatitis C virus [17]): 5.58 µM; IC50 (HepG2): > 20 µM; IC50 (CCRF-CEM): > 20 µM
5 | Cc1nc(N)c2ccn([C@@H]3O[C@H](CO)[C@@H](O)[C@H]3O)c2n1 | > 100 µM | > 20 µM | inactive | > 44 µM | inactive | inactive | inactive | > 20 µM | inactive | inactive | > 20 µM | > 100 µM | > 100 µM | inactive | > 20 µM | inactive | inactive | inactive | > 44 µM | > 44 µM | IC50 [13]: > 20 µM; IC50 (HCT-116 [14]): > 20 µM; Activity (Candida albicans): inactive; Activity (Escherichia coli [15]): inactive; IC50 (K562 [16]): > 20 µM; EC50 (Hepatitis C virus [17]): > 44 µM; IC50 (HepG2): > 20 µM; IC50 (CCRF-CEM): > 20 µM
